From article PMC3398245 (Analytical Biochemistry, 2012) come the findings set out here.

Experiment [1] has as its target T1, GST-RIP1 kinase domain (Homo sapiens, UniProt Q13546).
T1 sequence (Q13546 8-327): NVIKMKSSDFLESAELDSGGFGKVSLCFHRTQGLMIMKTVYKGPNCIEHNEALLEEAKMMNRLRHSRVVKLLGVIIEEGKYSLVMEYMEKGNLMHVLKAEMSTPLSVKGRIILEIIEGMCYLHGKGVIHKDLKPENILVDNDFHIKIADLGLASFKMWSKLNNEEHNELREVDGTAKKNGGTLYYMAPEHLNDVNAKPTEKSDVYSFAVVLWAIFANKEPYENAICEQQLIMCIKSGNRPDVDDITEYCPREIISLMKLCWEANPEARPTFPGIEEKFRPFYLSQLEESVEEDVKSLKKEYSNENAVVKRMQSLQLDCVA
The experiment in a line: FP competition assay with fluorescein-Nec-3. Format: binding. To be noted: competition with 50 nM 26, 3.4 µM GST-RIP1, 3% DMSO. An outline of the steps:
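Human RIP1 kinase domain (aa 8–327) as a GST fusion, expressed in baculovirus-infected Sf9 cells and purified by glutathione affinity and gel filtration. Tracer (50 nM) preincubated 5 min with 3.4 µM protein. Test compound titrated 0–100 µM at 3% final DMSO, then 10 min incubation. FP read at ex 485/em 535 nm in mP. IC50 from nonlinear variable-slope fit.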

Experiment [2] addresses T1, GST-RIP1 kinase domain. The experiment in a line: FP competition assay with fluorescein-Nec-1. Format: binding. Conditions: competition with 50 nM 20, 2.6 µM GST-RIP1, 3% DMSO.

Turning to `CN1C(=O)C(Cc2c[nH]c3ccccc23)NC1=S` (stereo not shown) [Compound 1], the results for the IC50 on GST-RIP1 kinase domain [1] and on GST-RIP1 kinase domain [2] were 7 ± 0.7 µM and 9.9 ± 0.6 µM, respectively.

In the case of `COc1ccc2c(c1)C1=NN(C(C)=O)C(c3ccc(F)cc3)C1CC2` (stereo not shown) [Compound 7], the IC50 (commonly the concentration that inhibits the measured activity by half) on GST-RIP1 kinase domain [1] is 3.9 ± 0.7 µM; on GST-RIP1 kinase domain [2] it was 10.7 ± 1.8 µM.
